Laboratory results reported in ChEMBL document CHEMBL4411287, “Discovery and optimization of a series of 3-substituted indazole derivatives as multi-target kinase inhibitors for the treatment of lung squamous cell carcinoma” (Eur J Med Chem, 2019).
Calls of active or inactive are those of the source. The rule behind the calls is not given here.

Columns and labels:
[1] = biological target: Fibroblast growth factor receptor 3 (Homo sapiens) (UniProt P22607); experiment: Inhibition of FGFR3 (unknown origin) at 100 nM relative to control
In short: (§1)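 Purified recombinant kinase domains run in ELISA on precoated poly(Glu,Tyr) 4:1 (20 µg/mL) with 10 µM ATP in 50 mM HEPES pH 7.4, 50 mM MgCl2, 0.5 mM MnCl2, 0.2 mM Na3VO4, 1 mM DTT; 1% DMSO control; 60 min at 37 °C. Phosphotyrosine read by PY99 antibody, HRP anti-mouse IgG, OPD/H2O2 at 490 nm; inhibition = [1−A490/A490control]×100%; two separate experiments.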

[2] = biological target: Platelet-derived growth factor receptor beta (Homo sapiens) (UniProt P09619); experiment: Inhibition of PDGFR-beta (unknown origin) at 10 nM relative to control; in short: as §1
[3] = MRT in ICR(CD-1) mouse at 10 mg/kg, po administered via gavage by triple quadrupole mass spectrometric analysis; format: ADME, organism-based; details: in vivo
In short: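 Dosed by gavage at 1 mg/mL in 1% Tween80/water to male ICR mice, 18-22 g, n=3. Blood taken at 0.25, 0.5, 1, 2, 4, 8 and 24 h. Plasma precipitated with methanol:acetonitrile (1:1) containing internal standard, then UPLC-MS/MS on a C18 column with an ammonium acetate/formic acid–acetonitrile gradient. Tmax read directly from the data; MRT calculated per animal from concentration–time curves.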

NCI-H2286 = experiment: Antiproliferative activity against human NCI-H2286 cells after 72 hrs by CCK8 assay; details: NCI-H2286, 72 h
[4] = biological target: ALK tyrosine kinase receptor (Homo sapiens) (UniProt Q9UM73); experiment: Inhibition of ALK (unknown origin) at 1000 nM relative to control
NCI-H1581 = experiment: Antitumor activity against human NCI-H1581 cells xenografted in po dosed nude mouse assessed as tumor growth inhibition administered as qd for 7 to 10 days; format: functional, organism-based
In short: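 Female nude mice, 4-6 weeks old. NCI-H1581 cells (5×10^6 in 200 µL) injected s.c., grown to 700-800 mm³, then 1-mm³ fragments implanted s.c. by trocar. At 100-150 mm³ animals were randomized (vehicle n=12, treated n=6) and dosed orally once daily for 7 days. Tumours measured twice weekly, volume = length×width²/2. TGI calculated from change in tumour volume versus vehicle on the final day, with Student's t-test.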

[5] = biological target: Vascular endothelial growth factor receptor 1 (Homo sapiens) (UniProt P17948); experiment: Inhibition of VEGFR1 (unknown origin) at 10 nM relative to control
In short: (§2)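 ELISA with purified recombinant kinase on plates precoated with poly(Glu,Tyr) 4:1 at 20 µg/mL. ATP 10 µM in HEPES pH 7.4 buffer with MgCl2, MnCl2, Na3VO4 and DTT. Run 60 min at 37 °C. Detected with anti-phosphotyrosine PY99, HRP secondary antibody and o-phenylenediamine, read at 490 nm. Inhibition % = [1 − A490/A490 control]×100. 1% DMSO as negative control.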

[6] = biological target: Fibroblast growth factor receptor 2 (Homo sapiens) (UniProt P21802); experiment: Inhibition of FGFR2 in human SNU-16 cells assessed as decrease in ERK phosphorylation at 25 to 200 nM after 2 hrs by Western blot analysis; format: cell-based
In short: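 SNU-16 cells exposed to compound for 2 h at 37 °C, lysed in 1× SDS sample buffer, resolved by 10% SDS-PAGE and blotted to nitrocellulose; probed for phospho-FGFR, FGFR2, phospho-ERK, ERK and GAPDH, then HRP anti-rabbit or anti-mouse IgG; enhanced chemiluminescence detection.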

[7] = biological target: Angiopoietin-1 receptor (Homo sapiens) (UniProt Q02763); experiment: Inhibition of Tie-2 (unknown origin) at 100 nM relative to control; in short: as §2
[8] = biological target: Receptor tyrosine-protein kinase erbB-2 (Homo sapiens) (UniProt P04626); experiment: Inhibition of ErbB2 (unknown origin) at 100 nM relative to control; in short: as §1
[9] = biological target: Hepatocyte growth factor receptor (Homo sapiens) (UniProt P08581); experiment: Inhibition of c-Met (unknown origin) at 1000 nM relative to control; in short: as §2
[10] = Cmax in ICR(CD-1) mouse at 10 mg/kg, po administered via gavage by triple quadrupole mass spectrometric analysis; format: ADME, organism-based; set-up: dose 10 mg/kg, route oral; details: in vivo
In short: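 Oral gavage at 1 mg/mL in 1% Tween80/water to male ICR mice (18-22 g, n=3). Plasma sampled at 0.25, 0.5, 1, 2, 4, 8 and 24 h, protein precipitated with methanol:acetonitrile (1:1) containing internal standard, and quantified by UPLC-triple quadrupole MS. AUC and MRT were taken from per-animal time-concentration curves. Cmax is the maximum plasma level and Tmax the time to reach it.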

[11] = biological target: Fibroblast growth factor receptor 3 (Homo sapiens) (UniProt P22607); experiment: Inhibition of FGFR3 (unknown origin) at 1000 nM relative to control; in short: as §1
[12] = biological target: Proto-oncogene tyrosine-protein kinase Src (Homo sapiens) (UniProt P12931); experiment: Inhibition of c-Src (unknown origin) at 10 nM relative to control; in short: as §2
[13] = biological target: Fibroblast growth factor receptor 3 (Homo sapiens) (UniProt P22607); experiment: Inhibition of FGFR3 (unknown origin) at 10 nM relative to control; in short: as §1
[14] = biological target: Tyrosine-protein kinase BTK (Homo sapiens) (UniProt Q06187); experiment: Inhibition of BTK (unknown origin) at 1000 nM relative to control
[15] = biological target: Receptor tyrosine-protein kinase erbB-4 (Homo sapiens) (UniProt Q15303); experiment: Inhibition of ErbB4 (unknown origin) at 1000 nM relative to control; in short: as §1
[16] = biological target: Mitogen-activated protein kinase 1 (Homo sapiens) (UniProt P28482); experiment: Inhibition of ERK2 (unknown origin) at 10 nM relative to control
[17] = biological target: Macrophage colony-stimulating factor 1 receptor (Homo sapiens) (UniProt P07333); experiment: Inhibition of CSF-1R (unknown origin) at 10 nM relative to control
[18] = biological target: Tyrosine-protein kinase receptor UFO (Homo sapiens) (UniProt P30530); experiment: Inhibition of AXL (unknown origin) at 10 nM relative to control
[19] = biological target: Cyclin-dependent kinase 6 (Homo sapiens) (UniProt Q00534); experiment: Inhibition of CDK6 (unknown origin) at 10 nM relative to control
[20] = biological target: Platelet-derived growth factor receptor alpha (Homo sapiens) (UniProt P16234); experiment: Inhibition of PDGFR-alpha (unknown origin) at 100 nM relative to control; in short: as §1
[21] = biological target: Hepatocyte growth factor receptor (Homo sapiens) (UniProt P08581); experiment: Inhibition of c-Met (unknown origin) at 100 nM relative to control; in short: as §2
[22] = biological target: Focal adhesion kinase 1 (Homo sapiens) (UniProt Q05397); experiment: Inhibition of FAK (unknown origin) at 100 nM relative to control; in short: as §1
[23] = biological target: Mitogen-activated protein kinase 3 (Homo sapiens) (UniProt P27361); experiment: Inhibition of ERK1 (unknown origin) at 100 nM relative to control
[24] = biological target: Receptor-type tyrosine-protein kinase FLT3 (Homo sapiens) (UniProt P36888); experiment: Inhibition of FLT-3 (unknown origin) at 1000 nM relative to control; in short: as §1

Chain of Fibroblast growth factor receptor 3 (Homo sapiens) (P22607 23-806 limits assumed): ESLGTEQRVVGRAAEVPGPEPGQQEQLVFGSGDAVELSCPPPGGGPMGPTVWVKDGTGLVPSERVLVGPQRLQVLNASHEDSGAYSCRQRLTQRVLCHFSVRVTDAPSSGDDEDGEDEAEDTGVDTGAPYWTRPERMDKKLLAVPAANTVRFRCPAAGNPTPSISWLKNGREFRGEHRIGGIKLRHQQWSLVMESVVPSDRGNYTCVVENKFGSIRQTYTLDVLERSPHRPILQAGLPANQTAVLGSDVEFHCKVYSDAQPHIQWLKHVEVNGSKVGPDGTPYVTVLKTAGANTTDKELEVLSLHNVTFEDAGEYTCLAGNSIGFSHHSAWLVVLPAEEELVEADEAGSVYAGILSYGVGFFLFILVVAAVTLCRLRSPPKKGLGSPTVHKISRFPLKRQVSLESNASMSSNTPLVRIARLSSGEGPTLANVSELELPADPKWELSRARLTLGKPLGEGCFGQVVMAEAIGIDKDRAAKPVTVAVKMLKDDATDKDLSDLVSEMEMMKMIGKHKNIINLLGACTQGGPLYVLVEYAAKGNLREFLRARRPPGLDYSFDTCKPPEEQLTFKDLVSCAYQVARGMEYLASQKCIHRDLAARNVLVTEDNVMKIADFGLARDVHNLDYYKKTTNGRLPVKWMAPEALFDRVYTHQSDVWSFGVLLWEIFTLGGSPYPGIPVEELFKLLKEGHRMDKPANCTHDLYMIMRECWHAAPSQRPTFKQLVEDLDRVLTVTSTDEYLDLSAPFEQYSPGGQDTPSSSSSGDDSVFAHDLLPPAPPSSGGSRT
Chain of Hepatocyte growth factor receptor (Homo sapiens) (P08581 whole entry): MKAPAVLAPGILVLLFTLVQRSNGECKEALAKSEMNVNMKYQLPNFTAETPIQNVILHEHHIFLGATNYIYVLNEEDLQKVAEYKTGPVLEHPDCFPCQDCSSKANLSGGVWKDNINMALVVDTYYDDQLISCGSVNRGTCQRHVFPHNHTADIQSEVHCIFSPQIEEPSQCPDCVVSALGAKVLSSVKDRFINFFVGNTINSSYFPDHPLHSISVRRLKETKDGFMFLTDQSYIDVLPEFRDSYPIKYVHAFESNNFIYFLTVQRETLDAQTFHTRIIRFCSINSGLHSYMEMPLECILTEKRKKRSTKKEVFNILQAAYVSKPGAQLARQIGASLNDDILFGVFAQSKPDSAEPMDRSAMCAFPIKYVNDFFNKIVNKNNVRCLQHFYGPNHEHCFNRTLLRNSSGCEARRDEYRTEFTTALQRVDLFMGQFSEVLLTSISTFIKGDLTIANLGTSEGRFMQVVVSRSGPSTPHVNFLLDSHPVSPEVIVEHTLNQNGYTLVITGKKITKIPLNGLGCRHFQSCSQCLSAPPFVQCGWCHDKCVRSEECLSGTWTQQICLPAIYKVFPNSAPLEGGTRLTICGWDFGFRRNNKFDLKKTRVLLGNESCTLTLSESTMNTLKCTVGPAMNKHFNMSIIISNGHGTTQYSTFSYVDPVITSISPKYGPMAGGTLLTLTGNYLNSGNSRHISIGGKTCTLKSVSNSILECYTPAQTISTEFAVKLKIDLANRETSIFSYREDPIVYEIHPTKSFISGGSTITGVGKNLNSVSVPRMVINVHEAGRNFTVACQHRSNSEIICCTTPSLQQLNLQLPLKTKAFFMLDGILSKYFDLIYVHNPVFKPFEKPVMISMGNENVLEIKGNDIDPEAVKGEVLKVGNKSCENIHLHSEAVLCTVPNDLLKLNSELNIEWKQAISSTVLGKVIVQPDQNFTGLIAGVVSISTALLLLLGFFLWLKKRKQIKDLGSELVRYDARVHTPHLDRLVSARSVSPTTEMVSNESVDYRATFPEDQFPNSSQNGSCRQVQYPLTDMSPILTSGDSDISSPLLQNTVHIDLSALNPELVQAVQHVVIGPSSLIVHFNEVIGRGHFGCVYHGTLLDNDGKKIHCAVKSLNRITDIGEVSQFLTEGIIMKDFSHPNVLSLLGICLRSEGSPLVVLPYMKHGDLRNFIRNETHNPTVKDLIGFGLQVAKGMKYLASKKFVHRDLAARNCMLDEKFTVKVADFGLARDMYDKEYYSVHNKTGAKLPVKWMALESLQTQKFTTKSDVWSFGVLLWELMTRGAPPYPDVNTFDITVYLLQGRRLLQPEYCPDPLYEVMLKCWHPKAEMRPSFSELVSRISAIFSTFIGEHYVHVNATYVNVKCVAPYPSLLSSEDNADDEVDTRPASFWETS
Chain of Vascular endothelial growth factor receptor 1 (Homo sapiens) (P17948 whole entry): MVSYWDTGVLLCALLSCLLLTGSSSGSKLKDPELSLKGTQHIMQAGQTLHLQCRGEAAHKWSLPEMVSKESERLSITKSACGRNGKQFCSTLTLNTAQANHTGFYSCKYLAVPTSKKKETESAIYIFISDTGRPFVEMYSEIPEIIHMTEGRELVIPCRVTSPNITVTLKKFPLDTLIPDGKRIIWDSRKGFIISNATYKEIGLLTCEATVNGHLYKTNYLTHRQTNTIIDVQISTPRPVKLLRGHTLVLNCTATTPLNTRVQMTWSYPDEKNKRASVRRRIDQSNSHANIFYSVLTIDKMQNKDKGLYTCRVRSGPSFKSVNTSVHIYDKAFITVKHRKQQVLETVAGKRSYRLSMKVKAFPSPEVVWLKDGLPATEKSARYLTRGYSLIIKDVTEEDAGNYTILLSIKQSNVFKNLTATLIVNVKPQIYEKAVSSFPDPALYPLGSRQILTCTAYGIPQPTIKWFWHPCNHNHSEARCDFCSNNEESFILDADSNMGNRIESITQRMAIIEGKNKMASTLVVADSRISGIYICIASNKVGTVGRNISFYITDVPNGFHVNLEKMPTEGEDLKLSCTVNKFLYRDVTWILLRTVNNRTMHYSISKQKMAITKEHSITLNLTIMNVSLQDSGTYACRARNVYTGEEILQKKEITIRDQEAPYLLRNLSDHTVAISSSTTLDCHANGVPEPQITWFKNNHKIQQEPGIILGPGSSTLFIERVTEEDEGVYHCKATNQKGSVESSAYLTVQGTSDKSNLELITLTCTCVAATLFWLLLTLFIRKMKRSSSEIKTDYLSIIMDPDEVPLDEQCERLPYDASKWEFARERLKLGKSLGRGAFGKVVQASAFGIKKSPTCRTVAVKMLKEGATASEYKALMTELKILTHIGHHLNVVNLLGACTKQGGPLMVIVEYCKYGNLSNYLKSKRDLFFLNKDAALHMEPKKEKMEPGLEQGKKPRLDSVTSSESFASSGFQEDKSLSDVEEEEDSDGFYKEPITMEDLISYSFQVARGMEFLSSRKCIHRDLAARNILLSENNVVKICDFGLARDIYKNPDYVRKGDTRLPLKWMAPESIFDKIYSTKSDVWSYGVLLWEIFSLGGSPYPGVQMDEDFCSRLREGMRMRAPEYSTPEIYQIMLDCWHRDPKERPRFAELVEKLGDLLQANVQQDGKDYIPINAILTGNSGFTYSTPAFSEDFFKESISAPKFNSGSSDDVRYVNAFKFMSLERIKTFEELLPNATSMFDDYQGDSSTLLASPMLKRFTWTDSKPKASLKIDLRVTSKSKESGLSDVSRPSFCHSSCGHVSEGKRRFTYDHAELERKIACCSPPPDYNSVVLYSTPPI
Chain of Platelet-derived growth factor receptor alpha (Homo sapiens) (P16234 whole entry): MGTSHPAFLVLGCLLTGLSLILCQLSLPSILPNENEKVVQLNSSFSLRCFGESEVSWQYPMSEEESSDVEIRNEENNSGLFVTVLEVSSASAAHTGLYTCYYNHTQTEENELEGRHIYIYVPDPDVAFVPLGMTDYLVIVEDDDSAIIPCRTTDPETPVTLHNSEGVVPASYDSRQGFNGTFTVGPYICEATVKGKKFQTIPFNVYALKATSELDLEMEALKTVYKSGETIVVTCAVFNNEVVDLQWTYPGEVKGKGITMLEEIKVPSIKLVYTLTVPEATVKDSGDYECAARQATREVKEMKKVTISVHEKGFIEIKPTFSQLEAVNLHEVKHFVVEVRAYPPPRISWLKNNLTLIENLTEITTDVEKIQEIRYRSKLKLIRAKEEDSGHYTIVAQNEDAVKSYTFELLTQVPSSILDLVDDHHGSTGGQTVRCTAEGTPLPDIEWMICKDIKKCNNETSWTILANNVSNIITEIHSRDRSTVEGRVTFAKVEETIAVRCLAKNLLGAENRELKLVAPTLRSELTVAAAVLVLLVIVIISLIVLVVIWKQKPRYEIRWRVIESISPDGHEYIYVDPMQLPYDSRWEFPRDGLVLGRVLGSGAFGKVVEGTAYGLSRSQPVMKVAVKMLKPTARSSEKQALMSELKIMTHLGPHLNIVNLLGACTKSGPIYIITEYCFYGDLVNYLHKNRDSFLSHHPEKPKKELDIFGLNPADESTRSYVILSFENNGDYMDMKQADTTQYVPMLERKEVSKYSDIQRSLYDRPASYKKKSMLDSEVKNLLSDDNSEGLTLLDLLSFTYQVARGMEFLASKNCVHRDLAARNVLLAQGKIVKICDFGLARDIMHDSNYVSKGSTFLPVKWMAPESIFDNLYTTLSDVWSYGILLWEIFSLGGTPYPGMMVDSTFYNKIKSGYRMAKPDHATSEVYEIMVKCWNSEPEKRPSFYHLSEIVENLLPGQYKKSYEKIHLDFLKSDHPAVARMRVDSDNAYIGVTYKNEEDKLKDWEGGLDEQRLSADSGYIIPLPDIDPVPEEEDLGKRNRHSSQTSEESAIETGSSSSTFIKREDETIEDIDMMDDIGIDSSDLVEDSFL
Chain of Mitogen-activated protein kinase 1 (Homo sapiens) (P28482 whole entry): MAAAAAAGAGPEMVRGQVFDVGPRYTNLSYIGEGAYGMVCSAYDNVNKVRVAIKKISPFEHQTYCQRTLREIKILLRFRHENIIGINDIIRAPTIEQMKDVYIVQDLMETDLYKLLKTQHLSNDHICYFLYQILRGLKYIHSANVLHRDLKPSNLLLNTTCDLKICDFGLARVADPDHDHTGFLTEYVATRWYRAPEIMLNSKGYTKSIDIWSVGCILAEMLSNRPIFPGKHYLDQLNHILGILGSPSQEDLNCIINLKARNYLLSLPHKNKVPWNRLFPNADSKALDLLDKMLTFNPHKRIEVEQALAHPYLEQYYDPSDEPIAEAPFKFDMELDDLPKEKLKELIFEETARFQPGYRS

Cc1ccc(C(=O)Nc2cccc(C(F)(F)F)c2)cc1-c1ccc2c(-c3cnn(C4CC4)c3)n[nH]c2c1
inhibition [1]: 82%
inhibition [2]: 59.5%
MRT [3]: 5.71 h
IC50 (NCI-H2286): 93 nM
inhibition [4]: 93.5%
TGI (NCI-H1581): Dose-dependent effect
inhibition [5]: 25.8%
inhibition [6]: Active
inhibition [7]: 36.4%
inhibition [8]: 5.6%
inhibition [9]: 47.5%
Cmax [10]: 1120 ng/mL
inhibition [11]: 94.2%
inhibition [12]: 64.5%
inhibition [13]: 52.3%
inhibition [14]: 80.9%
inhibition [15]: 36.9%
inhibition [16]: 0.3%
inhibition [17]: 65.3%
inhibition [18]: 42%
inhibition [19]: 0.5%
inhibition [20]: 75.7%
inhibition [21]: 0.3%
inhibition [22]: 8.4%
inhibition [23]: 0.6%
inhibition [24]: 86.2%
